The Ki is the equilibrium dissociation constant of an inhibitor or competing ligand from its target. Low values mean a stronger hold on the target, high ones a looser hold on the target.

The target of this assay is T1, C-C chemokine receptor type 3 (Homo sapiens, UniProt P51677).
T1 sequence (P51677 whole entry): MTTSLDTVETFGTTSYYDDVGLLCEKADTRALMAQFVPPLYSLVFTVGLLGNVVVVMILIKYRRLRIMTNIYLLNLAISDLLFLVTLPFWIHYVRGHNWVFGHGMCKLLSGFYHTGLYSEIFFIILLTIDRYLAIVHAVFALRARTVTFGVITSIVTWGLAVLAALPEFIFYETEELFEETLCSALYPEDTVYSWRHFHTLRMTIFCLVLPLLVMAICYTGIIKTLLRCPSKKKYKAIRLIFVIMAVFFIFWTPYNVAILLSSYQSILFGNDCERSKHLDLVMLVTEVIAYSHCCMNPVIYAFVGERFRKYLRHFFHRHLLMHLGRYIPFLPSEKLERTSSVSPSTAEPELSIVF
As to the kind of experiment: Inhibition of [125I]eotaxin-1 binding to human chemokine receptor (hCCR3-C1). In short, it runs like this:
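K562 leukemia myelogenic blast cells transfected with human CCR3 (hCCR3-C1). Binding of the radioligand 125I-eotaxin-1 was measured in a scintillation proximity format. Controls: specific binding with no displacer added, and nonspecific binding with unlabeled eotaxin or test compound added. Bound radioactivity was counted by scintillation. Ki was obtained by iterative fitting of the data to a law-of-mass-action model.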
As to `CC(C)(C)c1ccc(C(CNCCc2ccccc2)N2CCN(C3CCCCC3)CC2)cc1` (stereo unspecified), the inhibitory constant (Ki) was 0.35 µM.

For `CN1CCN(C(CNCCc2ccccc2)c2ccc(C(F)(F)F)cc2)CC1` (stereo unspecified), the inhibition constant Ki amounted to 4.73 µM.

Consider `COc1ccc(CCNCC(c2ccc(C(C)(C)C)cc2)N2CCN(C3CCCCC3)CC2)cc1` (stereo unspecified), for which the affinity, expressed as Ki, was 0.346 µM.

The compound `Cc1ccc(CC(=O)NCC(c2ccccc2)N2CCN(c3ccccc3)CC2)cc1` (stereo unspecified) gave a Ki of 26.9 µM. This Ki is about 78-fold higher than that of the compound before.

In the case of `COc1ccc(NC(=O)NCC(c2ccccc2OC)N2CCN(C3CCCCC3)CC2)cc1` (stereo unspecified), the Ki came out at 10.5 µM.

Consider `Cc1ccc(CCNCC(c2ccc(N(C)C)cc2)N2CCN(c3ccccc3)CC2)cc1` (stereo unspecified), for which the inhibitory constant (Ki) was determined as 0.435 µM.

As for `Clc1cc(Cl)cc(CCNCC(c2ccccc2)N2CCN(C3CCCCC3)CC2)c1` (stereo unspecified), the inhibition constant Ki was 0.08 µM.

The compound `Cc1ccc(CCNCC(c2ccccc2)N2CCN(C)CC2)cc1` (stereo unspecified) registered a Ki of 11.6 µM.

Regarding `COc1ccc(C(CNCCc2ccc(C)cc2)N2CCN(C3CCCCC3)CC2)cc1` (stereo unspecified), affinity was put at a Ki of 0.914 µM.

As to `O=C(NCC(c1ccccc1)N1CCN(C2CCCCC2)CC1)Nc1ccc(F)cc1` (stereo unspecified), the affinity corresponds to a Ki of 6.36 µM.

In the case of `CC(C)(C)c1ccc(C(CNC(=O)Cc2ccc(C(F)(F)F)cc2)N2CCN(C3CCCCC3)CC2)cc1` (stereo unspecified), the affinity corresponds to a Ki of 10.3 µM.

The values are drawn from ChEMBL document CHEMBL1142703, “Novel ligands for the chemokine receptor-3 (CCR3): a receptor-modeling study based on 5D-QSAR” (J Med Chem, 2005).
